From PubChem BioAssay
These entries were drawn from the full list.
Apaf1 activ = activators of human Apaf-1 apoptosome, primary screen, biochemical, DEVD-Rh110 fluorescence, uHTS; Apoptotic protease-activating factor 1 (Homo sapiens), O14727; Apaf-1 apoptosome caspase-3 activation; hits give low values; activity change, negative = activation, % at 20 µM; actives 0.31% (n = 330,000); AID 489031, 2010;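 active = activity change at or below -40% at 20 µM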
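Assay system – biochemical Apaf-1 apoptosome reconstitution · Medium – 20 mM HEPES buffer, pH 7.5, containing CHAPS and BSA · Incubation – 30 min preincubation, 50 min reaction, room temperature · Measured by – Caspase-3-released Rh110 fluorescence, 540 nm emission, 480 nm excitation · Read-out – Caspase-3 cleavage activity downstream of Apaf-1 activation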
Rh110 interf act = Rh110 fluorescence interference by putative Apaf-1 activators, confirmation, artefact control for Apaf-1 activator project, biochemical, 20 µM; quenched caspase reaction, Ex480/Em540; AID 504616, 2011; shares compounds with Apaf1 activ; 980 tested, under 10 active; fluorescence interference (activity change), % at 20 µM, hits read low;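 active = mean activity change at or below -40% when tested at 20 µM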
Apaf-1 act conf2 = Apaf-1 activators, single-dose retest, confirmation, biochemical, fluorescence, DEVD-Rh110, 20 µM. shares compounds with Apaf1 activ. reconstituted apoptosome caspase-3 activity; hits give low values. activity change, negative = activation, % at 20 µM. actives 5% (n = 980). AID 504617, 2011;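 active = mean activity change at or below -40%, meaning activation of 40% or more, at 20 µM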
* hit, by the source's call; · = no result shown.

SMILES	Apaf1 activ	Rh110 interf act	Apaf-1 act conf2
C[C@H](CCC(=O)O)[C@H]1CC[C@H]2[C@@H]3[C@H](O)C[C@@H]4C[C@H](O)CC[C@]4(C)[C@H]3C[C@H](O)[C@]12C	-2.6	·	·
C=CCc1cccc(/C=N/NC(=O)CNc2cccc3ccccc23)c1O	96.4	·	·
O=C(CCCCCn1c(=O)[nH]c2ccsc2c1=O)N1CCN(C2CCCCC2)CC1	-386.7*	-0.1	1.7
COc1cc(C2Nc3cccc4cccc(c34)N2)cc(OC)c1OC(C)=O	40.6	·	·
Cc1cccc(N2CCN(C(=O)c3cc4cc(F)ccc4[nH]3)CC2)c1C	42.0	·	·
Cn1c(CN2CCCC2)nc2cc(NC(=O)COc3ccccc3)ccc21	53.4	·	·
COc1ccc(C(=O)c2c(C(F)(F)F)oc3c2C(=O)c2ccccc2C3=O)cc1	78.6	·	·
CC(C)=NOc1nc(N(C)C)nc(N(C)C)n1	-76.1*	2.6	1.0
O=C(COC(=O)Cc1ccsc1)Nc1ccc(F)cc1Cl	-52.1*	-7.2	9.8
O=C(C1CC(=O)N(c2ccc3c(c2)OCCO3)C1)N1CCCC(C(F)(F)F)C1 (centres undefined)	-44.8*	4.7	2.3
COC(=O)c1ccccc1NC1=C/C(=N\S(=O)(=O)c2cccs2)c2ccccc2C1=O	91.9	·	·
O=C(NNC(=S)Nc1ccc(Cl)cc1)c1ccccc1	-66.2*	-2.8	5.2
CCCC(=O)OCCNc1cc(SCc2ccco2)c2nonc2c1[N+](=O)[O-]	57.1	·	·
CCN(c1ccccc1)S(=O)(=O)c1ccc(Cl)c(NC(=O)Nc2ccc(Cl)cc2C#N)c1	40.2	·	·
COc1ccc(C(=O)C(Sc2nnc(C)c(=O)[nH]2)c2ccc(OC)cc2)cc1 (centres undefined)	-114.1*	6.8	17.1
O=C1C(c2ccccc2)=[N+]([O-])c2ccccc21	85.3	·	·
Cc1c(C=O)c(Cl)n(C)c(=O)c1C#N	96.7	·	·
OCCN1CCN(CCCN2c3ccccc3Sc3ccc(C(F)(F)F)cc32)CC1	47.6	·	·
O=[N+]([O-])c1cc(F)c2cccnc2c1O	64.2	·	·
CN(C)CCCNC(=O)CC1C[C@H](C(=O)N2CCCCC2)[C@@]2(CCc3ccccc3)c3[nH]c4ccccc4c3CCN2C1=O (some centres undefined)	45.9	·	·
COc1ccc(-n2nc(C(=O)NCC(=O)NC3CCCCCC3)c3ccccc3c2=O)c(OC)c1	47.9	·	·
CCOC(=O)COc1ccc(S(=O)(=O)NCC2CCCO2)cc1 (centres undefined)	-185.3*	0.2	8.3
CCN(CC)c1ccc(/C=C2/C(=O)N(c3ccc([N+](=O)[O-])cc3)N=C2N2CCOCC2)cc1	56.0	·	·
COC(=O)C1=C(C)N(Cc2ccccc2)C(=NCc2ccccc2)N[C@H]1c1cccc(C(F)(F)F)c1	64.7	·	·
O=C(O)c1cccc(CN2C(=O)CSC2=O)c1	-52.2*	0.3	8.0
SMILES	Apaf1 activ	Rh110 interf act	Apaf-1 act conf2
CN1CCc2c(sc(NC(=O)c3ccc(C(=O)c4ccccc4)cc3)c2C(N)=O)C1	43.7	·	·
CCOC(=O)C1CCN(C(=O)c2c(C)oc3c2C(=O)c2ccccc2C3=O)CC1	48.4	·	·
O=C(NCC(c1ccco1)N1CCCC1)c1cccc(S(=O)(=O)Nc2ccc(Br)cc2)c1 (centres undefined)	59.4	·	·
CCOc1ccc(NC(=O)CC2C(=O)N(c3ccccc3)C(=S)N2Cc2ccccn2)cc1 (centres undefined)	-44.0*	8.4	9.6
COc1ccc(CNCC(O)(c2ccc(Cl)cc2)c2ccc(Cl)cc2)cc1OC	42.3	·	·
COC(=O)c1ccccc1NC1=C/C(=N\S(=O)(=O)c2ccc(C(=O)O)cc2)c2ccccc2C1=O	95.2	·	·
O=C1C(NS(=O)(=O)c2cccs2)=C(N2CCN(c3cccc(Cl)c3)CC2)C(=O)c2ccccc21	57.8	·	·
COc1ccc(OCc2nnc(SCC(=O)NC3CC3)n2C)cc1	-96.5*	-2.5	8.4
Cc1ccc(/C=N/NC(=O)C(C)NC(=O)c2ccccc2)cc1 (centres undefined)	41.2	·	·
Cc1ccccc1NC1=C/C(=N\S(=O)(=O)c2cccs2)c2ccccc2C1=O	97.0	·	·
COc1ccccc1NC(=O)Nc1ccccc1C(N)=O	-630.4*	5.5	6.5
C#CCOCCOCCOCCNc1nc(N2CCOCC2)nc(N2CCN(C(=O)CCCCCCCCCCNC(=O)[C@H](CO)n3cc(CCCCCN)nn3)CC2)n1	43.5	·	·
Cc1nnc(N=c2ssnc2Cl)o1	50.0	·	·
COc1cccc(-c2cn3nc4c(nc3n2)CCCC4)c1	53.4	·	·
Cc1ccc(C)c2[nH]c(=O)c(C(c3nnnn3Cc3ccccc3)N3CCc4ccccc4C3)cc12 (centres undefined)	67.3	·	·
CC(=O)Nc1ccc(S(=O)(=O)NC2=C(N3CCN(C)CC3)C(=O)c3ccccc3C2=O)cc1	60.3	·	·
O=C(NN=c1c(=O)c2ccccc2c1=O)c1ccccc1	96.4	·	·
CC1=NN(c2ccccc2)C(=O)/C1=C\c1ccc(Br)s1	96.0	·	·
C[C@]12C=CC(=O)C=C1CC[C@@H]1C2=CC[C@]2(C)[C@@H](C(=O)CN3CCN(c4cc(N5CCCC5)nc(N5CCCC5)n4)CC3)CC[C@@H]12	86.7	·	·
Cc1cc(C)c(C#N)c(SCC(=O)Nc2nonc2N)n1	63.6	·	·
CC(/C=C/c1ccc2c(c1)OCO2)=N/NC(=O)c1ccncc1	-41.6*	-3.9	4.3
Cc1c(Cl)cccc1N=C1SCCN1C(=O)CN1C(=O)NC2(CCCC2)C1=O	40.4	·	·
COc1ccc(-n2c(N)c(C(=O)NCC3CCCO3)c3nc4ccccc4nc32)c(OC)c1 (centres undefined)	65.8	·	·
COc1ccc(C(=O)NCC23C=CC(O2)C2C(=O)N(Cc4ccccc4)C(=O)C23)cc1 (centres undefined)	-75.2*	-1.2	15.0
CC(C)(C)C1CCC(CN2C(Nc3ccccc3)=NC[C@@H]2Cc2ccccc2)CC1 (some centres undefined)	75.2	·	·
SMILES	Apaf1 activ	Rh110 interf act	Apaf-1 act conf2
Cn1c(NC(=O)c2ccc(Cl)s2)cc(=O)n(C)c1=O	66.2	·	·
O=C(N/N=C/c1ccc(O)c2ncccc12)c1cccc(Br)c1	-68.3*	-0.6	-4.2
Cc1ccc(-c2cc(C(=O)O)c3cc(Br)ccc3n2)s1	10.7	·	·
O=C(Nc1nc(-c2ccccc2)cs1)c1ccc(N2CCOCC2)c([N+](=O)[O-])c1	-45.5*	-4.1	7.4
CCOC(=O)c1ccc(N2CSC3=C(C#N)C(c4cccs4)CC(=O)N3C2)cc1 (centres undefined)	54.7	·	·
COc1ccc(OC)c(C2=NOC(C(=O)Nc3ccc4c(c3)OCCO4)C2)c1 (centres undefined)	41.7	·	·
COC(C[C@H]1O[C@@H]1C(=O)[C@H](C)OCc1ccccc1)OC	48.1	·	·
O=C(NCCCn1ccnc1)C1c2ccccc2Oc2ccccc21	-417.5*	-2.8	8.4
CCOc1cc(C(=S)N2CCOCC2)ccc1OS(=O)(=O)c1ccc(OC)cc1	-55.3*	-8.7	9.0
N#Cc1c(NCCO)nc(NCc2ccccc2)c2c1CCN(Cc1ccccc1)C2	60.0	·	·
Cc1cccc(C)c1NC(=O)CN1CCN(CCCC(c2ccc(F)cc2)c2ccc(F)cc2)CC1	51.3	·	·
CS(=O)(=O)N(Cc1ccc(C(=O)NN=C2CCCCCC2)cc1)c1ccccc1	-481.9*	2.1	13.6
